Laboratory results reported in article PMC3383025 (Molecular Cancer Therapeutics, 2009).
Values joined by “and” are separate entries in the source; they are usually repeats but may differ in a detail not shown here. Equal values may be shown once. Read-outs that look alike come from different tables or passages of the source.

Experiments:
LNCaP cells [1] = assay: Intracellular free Ca+2; format: cell-based, human; conditions: for Intracellular free calcium: 10 min after exposure to 1 µmol/L, starting concentration ~40 nmol/L
AR protein = assay: Western blot analysis of AR protein; format: cell-based, human; conditions: LNCaP cells; for AR Protein (% of control): after 24 h of exposure to 1 µmol/L
LNCaP = assay: Clonogenic survival assay; format: cell-based, human; conditions: for Killing ability LD50: loss of 50% clonogenic ability after 48 h exposure; for CC50: read-out: Cell death of LNCaP LC50
LAPC-4 = assay: Clonogenic survival assay; format: cell-based, human; conditions: loss of 50% clonogenic ability after 48 h exposure
VCaP = assay: Clonogenic survival assay; format: cell-based, human; conditions: loss of 50% clonogenic ability after 48 h exposure
MDA-PC-2b = assay: Clonogenic survival assay; format: cell-based, human; conditions: loss of 50% clonogenic ability after 48 h exposure
CWR22Rv1 = assay: Clonogenic survival assay; format: cell-based, human; conditions: loss of 50% clonogenic ability after 48 h exposure
[2] = cited from earlier work
[3] = biological target: rabbit skeletal muscle SERCA pump (Oryctolagus cuniculus, UniProt P04191); assay: SERCA pump activity inhibition; format: biochemical
[4] = system: androgen ablation refractory human prostate cancer lines; assay: Clonogenic survival assay, each of the five lines; format: cell-based; conditions: LNCaP, LAPC-4, VCaP, MDA-PCa-2b, CWR22Rv1
Method in brief: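 Clonogenic survival of each prostate cancer line after 48 h exposure to a concentration series of test compound. LD₅₀ is the nmol/L concentration causing 50% loss of clonogenic ability.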

LNCaP cells [5] = assay: Percentage of cells in cycle, Ki67 flow cytometry; format: cell-based, human; conditions: TG exposure, untreated 91% ± 2%
AR mRNA = AR mRNA by reverse transcription-PCR; format: cell-based, human; conditions: LNCaP, LAPC-4 and CWR22Rv1 cells; 1 µmol/L TG, various times
total protein synthesis = assay: Total protein synthesis, S35-methionine incorporation; format: cell-based, human; conditions: LNCaP; at 24 hours post-TG exposure
Method in brief: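 LNCaP cells were treated for 6 or 24 h (1 µmol/L test compound) and labelled with S³⁵-methionine for 30 min before lysis. Incorporation was measured as TCA-precipitable counts and expressed per cell as percent of incorporation in exponentially growing untreated cells.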

[6] = system: AR-specific protein synthesis; format: cell-based, human
Method in brief: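 LNCaP cells exposed to 1 µmol/L test compound for 6 or 24 h, then pulsed with S³⁵-methionine for 30 min before lysis. AR was immunoprecipitated from an aliquot of the labelled total protein with N-20 anti-AR antibody and Protein-A agarose beads, then Western blotted. AR-associated radioactivity was captured on X-ray film and quantitated by imaging.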

[7] = system: IRE1-dependent XBP-1 processing; assay: ER stress: IRE1-dependent XBP-1/venus processing, fluorescent cells; format: cell-based, human
LNCaP cells [8] = conditions: over the next 18 to 36 hours after return to baseline; cited from earlier work

rabbit skeletal muscle SERCA pump, sequence (P04191 1-994 isoform P04191-2): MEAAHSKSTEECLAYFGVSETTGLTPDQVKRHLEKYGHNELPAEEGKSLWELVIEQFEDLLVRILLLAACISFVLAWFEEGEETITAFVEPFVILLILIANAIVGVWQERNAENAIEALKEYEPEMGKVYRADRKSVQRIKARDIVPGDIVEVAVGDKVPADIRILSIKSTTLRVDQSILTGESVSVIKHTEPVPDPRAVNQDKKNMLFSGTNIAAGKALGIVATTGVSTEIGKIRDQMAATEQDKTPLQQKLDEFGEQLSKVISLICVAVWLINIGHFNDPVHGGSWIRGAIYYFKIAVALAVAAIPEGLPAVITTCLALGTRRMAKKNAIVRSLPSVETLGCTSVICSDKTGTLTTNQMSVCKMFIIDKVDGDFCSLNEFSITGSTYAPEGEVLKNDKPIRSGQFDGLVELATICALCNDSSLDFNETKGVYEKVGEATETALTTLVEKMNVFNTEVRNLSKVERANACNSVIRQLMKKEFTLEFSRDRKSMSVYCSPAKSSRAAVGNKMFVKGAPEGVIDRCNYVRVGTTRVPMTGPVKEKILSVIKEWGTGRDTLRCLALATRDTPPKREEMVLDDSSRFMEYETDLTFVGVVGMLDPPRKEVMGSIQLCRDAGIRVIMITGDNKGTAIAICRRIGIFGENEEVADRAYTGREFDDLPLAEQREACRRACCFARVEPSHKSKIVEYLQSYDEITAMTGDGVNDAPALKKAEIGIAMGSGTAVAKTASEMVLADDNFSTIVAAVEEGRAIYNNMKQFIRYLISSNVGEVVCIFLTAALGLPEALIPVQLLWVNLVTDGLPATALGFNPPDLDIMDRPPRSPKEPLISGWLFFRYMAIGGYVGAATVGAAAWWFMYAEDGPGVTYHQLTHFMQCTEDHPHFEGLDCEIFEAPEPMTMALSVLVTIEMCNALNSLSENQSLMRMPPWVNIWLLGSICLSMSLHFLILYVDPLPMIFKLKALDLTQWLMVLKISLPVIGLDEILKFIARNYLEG

Molecule | Intracellular free calcium (LNCaP cells [1]) | AR Protein (% of control) (AR protein) | Killing ability LD50 (LNCaP; LNCaP) | CC50 (LNCaP; after 48 h of exposure) | Killing ability LD50 (LAPC-4) | Killing ability LD50 (VCaP) | Killing ability LD50 (MDA-PC-2b) | Killing ability LD50 (CWR22Rv1) | host toxicity on systemic administration [2] | other results
C/C=C(/C)C(=O)O[C@H]1C(C)=C2[C@H]([C@@H]1OC(=O)CCCCCCC)[C@@](C)(OC(C)=O)C[C@H](OC(=O)CCCCCCCCCCCN)[C@@]1(O)[C@H]2OC(=O)[C@@]1(C)O [Analog 12ADT, 8-O-(12-dodecanyl)-8-O-debutanoyl TG] | 369 ± 23 nmol/L | 14 ± 3 % of control | 55 ± 12 nmol/L | 55 ± 12 nM | 80 ± 19 nmol/L | 67 ± 25 nmol/L | 95 ± 35 nmol/L | 85 ± 27 nmol/L | cannot be given systemically without host toxicity | –
C/C=C(/C)C(=O)O[C@H]1C(C)=C2[C@H]([C@@H]1OC(=O)CCCCCCC)[C@@](C)(OC(C)=O)C[C@H](OC(=O)CCCCCCCCCCCNC(=O)C[C@H](N)C(=O)O)[C@@]1(O)[C@H]2OC(=O)[C@@]1(C)O [Analog D12ADT, asparty-12ADT] | 385 ± 40 nmol/L | 11 ± 6 % of control | 40 ± 12 nmol/L | 40 ± 12 nM | 55 ± 9 nmol/L | 70 ± 18 nmol/L | 51 ± 12 nmol/L | 39 ± 7 nmol/L | – | –
C/C=C(/C)C(=O)O[C@H]1C(C)=C2[C@H]([C@@H]1OC(=O)CCCCCCC)[C@@](C)(OC(C)=O)C[C@H](OC(=O)CCC)[C@@]1(O)[C@H]2OC(=O)[C@@]1(C)O [TG, Thapsigargin, reference compound] | 441 ± 35 nmol/L | 10 ± 2 % of control | 10 nmol/L and 10 ± 5 nmol/L | – | 25 ± 6 nmol/L | 20 ± 7 nmol/L | 43 ± 12 nmol/L | 38 ± 9 nmol/L | cannot be given systemically without host toxicity | IC50 [3]: 13 ± 2 nM; initial increase in Cai (LNCaP cells [1]; from ~40 nmol/L, within minutes): > 300 nmol/L; depletion of AR protein (AR protein; by 24 hours of TG exposure): 90%; CC50 (LNCaP; Homo sapiens, LNCaP, 48 h): 10 ± 5 nM; LD50 for each of the lines [4]: < 100 nmol/L; Ki67+ cells (LNCaP cells [5]; 24 hours): 25% ± 8%; Ki67+ cells (LNCaP cells [5]; 48 hours): > 10%; change in AR mRNA (AR mRNA): no change; inhibition of general protein synthesis (total protein synthesis): > 60%; decrease in rate of AR-specific protein synthesis ([6]; LNCaP cells, 1 µmol/L TG): > 90%; inhibition of AR-specific protein synthesis ([6]; LNCaP, at 24 hours post-TG exposure): > 90%; percent of fluorescent (ER-stressed) cells ([7]; XBP-1/venus-transfected LNCaP and CWR22Rv1, 500 µmol/L TG, by 24 hours): > 80%; delayed sustained increase in Cai (LNCaP cells [8]): > 1 µmol/L
alanyl-12ADT [Analog A12ADT] | 410 ± 45 nmol/L | 15 ± 4 % of control | 8 ± 4 nmol/L | 8 ± 4 nM | 28 ± 7 nmol/L | 23 ± 9 nmol/L | 40 ± 6 nmol/L | 38 ± 11 nmol/L | – | –
leucyl-12ADT [Analog L12ADT] | 414 ± 44 nmol/L | 8 ± 4 % of control | 14 ± 8 nmol/L | 14 ± 8 nM | 32 ± 9 nmol/L | 25 ± 11 nmol/L | 42 ± 5 nmol/L | 34 ± 16 nmol/L | – | cells with IRE1-dependent XBP-1 processing (flow cytometric GFP) ([7]; LNCaP, 500 nmol/L, within 24 h): all cells
